Bioassay records from PubChem.
ABCB1 block: human ABCB1 inhibition, ABCG2 as counter-screen; CCRF-Adr cells, JC-1 efflux, flow cytometry; inhibition, % at 6.6 µM; P08183; 190,000 compounds, 0.067% hits; in the data active means inhibition above about 40%;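 further: 0% = vehicle and 100% = reference inhibitor; higher value means more JC-1 retained so stronger ABCB1 efflux block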
RGS4-Gao reg: modulates binding of RGS4 to human Galphao. P09471. Multiplexed bead flow cytometry; actives lie on both sides. binding response (% of control), % at 10 µM. 220,000 compounds, 0.33% hits. AID 1415; in the data active means binding response below about 49% or above about 150%; inactive means in between;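 further: fluorescent Galphao activated with aluminum fluoride binding bead-coupled RGS4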
Target sequence (P09471 whole entry, looked up): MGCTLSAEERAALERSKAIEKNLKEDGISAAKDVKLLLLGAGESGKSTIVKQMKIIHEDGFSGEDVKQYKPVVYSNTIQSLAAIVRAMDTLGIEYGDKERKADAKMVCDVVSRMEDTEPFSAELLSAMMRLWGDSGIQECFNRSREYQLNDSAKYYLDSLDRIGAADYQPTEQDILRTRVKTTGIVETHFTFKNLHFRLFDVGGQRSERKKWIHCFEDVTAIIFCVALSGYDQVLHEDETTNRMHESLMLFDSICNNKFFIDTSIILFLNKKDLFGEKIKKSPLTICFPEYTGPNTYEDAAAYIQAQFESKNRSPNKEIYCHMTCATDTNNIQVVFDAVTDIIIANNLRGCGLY
RGS7-Gao: modulates binding of RGS7 to human Galphao | P09471 | binding response (% of control), % at 10 µM | Multiplexed bead flow cytometry; actives lie on both sides | 220,000 compounds, 0.35% hits; in the data active means binding response below about 49% or above about 150%; inconclusive means no clear call, values can overlap the other calls; inactive means in between;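 further: fluorescent Galphao held in activated GDP-AlF4 state binding bead-coupled RGS7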
RGS16-Gao: regulators of human RGS16-Galphao interaction; O15492+P09471; bead-based flow cytometry RGS16-Galphao binding, fluorescence; actives lie on both sides; binding response (% of control), % at 10 µM; 220,000 compounds, 0.38% hits; AID 1441;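 further: Galphao activated by GDP with aluminum fluoride before binding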
ABCG2 inh: blocks JC-1 efflux by human ABCG2 transporter; 190,000 compounds, 0.1% hits; inhibition, % at 6.6 µM; Q9UNQ0; IgMXP3 cells, flow cytometry;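 active means inhibition above 80%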;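 further: 0% = DMSO and 100% = nicardipine control wells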
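Read-out basis: Efflux inhibition in percent versus controls | Test system: ABCG2 IgMXP3 and barcoded ABCB1 CCRF-Adr cell mix | Quantity: 3 million cells/mL in well | Schedule: 10 min at 25 °C | Control set: Nicardipine as high control, DMSO as low control | Reagent: JC-1 as fluorescent efflux pump substrate | Signal: Flow cytometry of retained JC-1 fluorescence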
RGS8-Gao: human RGS8-Galphao interaction regulation. multiplexed bead flow cytometry, RGS8-Galphao binding; actives lie on both sides. P09471. 220,000 compounds, 0.34% hits. response (percent of control binding), % at 10 µM; in the data active means response below about 60% or above about 140%; inactive means in between;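 further: Galphao activated as the GDP aluminium fluoride complex binding bead-coupled RGS8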
ABCB1 single pt: confirmation of human ABCB1 transporter inhibitors, ABCG2 counter-screen; shares compounds with ABCG2 inh; CCRF-Adr cells, JC-1 efflux, flow cytometry; inhibition, % at 6.6 µM; 270 compounds, 7% hits; AID 1451;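 active means inhibition of pump activity above 50%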;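 further: 0% = DMSO and 100% = nicardipine full pump inhibition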
ABCG2 confirm: confirmation of human ABCG2 transporter inhibitors, ABCB1 counter-screen | shares compounds with ABCG2 inh | IgMXP3 cells, JC-1 efflux, flow cytometry | inhibition, % at 6.6 µM | 270 compounds, 6% hits | AID 1453;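 active means inhibition above 50%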;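 further: 0% = DMSO wells and 100% = nicardipine pump inhibitor wells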
IgMXP3 fluor: counter-screen for ABCG2 inhibitors: compound fluorescence in IgMXP3 cells. shares compounds with ABCG2 inh. compound autofluorescence 488/530 nm, flow; hits give high values. fluorescence at 6.6 µM. 270 compounds, 30% hits;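 active means fluorescence in ABCG2-expressing cells above the plate's control-well mean plus 3 SD, cut at about 15 in these data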;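 further: median cell fluorescence with compound minus that of DMSO-treated control cells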
CCRF-Adr fluor: CCRF-Adr autofluorescence flag for ABCB1 confirmation. shares compounds with ABCG2 inh. 270 compounds, 30% hits. CCRF-Adr cells, compound autofluorescence 488/530 nm, flow cytometry; hits give high values. fluorescence at 6.6 µM. AID 1483;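 active means fluorescence beyond the plate control mean plus 3 SD, with a fluorescence-to-maximum score over 2, cut at about 25 in these data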
RGS-Gao: modulates binding between human RGS4 and Galphao; 1,600 compounds, 99% hits; RGS4–Galpha-o binding response, % at 10 µM; shares compounds with RGS16-Gao; multiplexed bead flow cytometry, RGS–Galpha-o binding;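 further: fluorescently labeled Galpha-o bound to GDP with aluminium fluoride binding biotinylated RGS beads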
Biotin-avidin: counter-screen: compounds disrupting biotin binding to avidin beads | inhibition, % at 10 µM | 1,700 tested, under 10 active | shares compounds with RGS16-Gao | streptavidin beads, fluorescein-biotin binding, flow cytometry;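 active means inhibition above 50%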;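 further: median green fluorescence of gated singlet beads compared with DMSO control wells; 0% = DMSO wells and 100% = complete loss of bead fluorescence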
RGS8-Gao confirm: RGS8-Galphao interaction regulation, single point confirmation; AID 1836; binding response (% of control), % at 10 µM; bead-based flow cytometry RGS8-Galphao binding, fluorescence; actives lie on both sides; shares compounds with RGS16-Gao; 1,700 compounds, 3% hits; in the data active means binding response below about 72% or above about 130%; inactive means in between;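 further: Galphao activated as GDP AlF4 complex before binding bead RGS8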
RGS7-Gao confirm: confirmation of regulators of human RGS7-Galphao interaction. shares compounds with RGS16-Gao. bead-based flow cytometry RGS7-Galphao binding; actives lie on both sides. response (percent of control binding), % at 10 µM. 1,700 compounds, 7.8% hits; in the data active means response below about 75% or above about 130%; inactive means in between;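 further: fluorescent Galphao activated with GDP and aluminum fluoride binding bead-coupled RGS7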
RGS16-Gao single: RGS16-Galphao interaction regulation, single point confirmation. shares compounds with RGS16-Gao. bead-based flow cytometry, RGS16-Galphao binding; actives lie on both sides. response (% of control binding), % at 10 µM. 1,700 compounds, 4% hits; in the data active means response below about 74% or above about 130%; inactive means in between;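 further: Galphao activated as the GDP aluminium fluoride complex binding bead-coupled RGS16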
RGS4-Gao confirm: confirmation of regulators of human RGS4-Galphao interaction. 1,700 compounds, 4% hits. RGS4-Galphao binding, multiplexed bead flow cytometry; actives lie on both sides. shares compounds with RGS16-Gao. binding response (% of control), % at 10 µM; in the data active means binding response below about 74% or above about 130%; inactive means in between
RGS19-Gao single: confirmation of regulators of human RGS19-Galphao interaction | bead-based flow cytometry RGS19-Galphao binding; actives lie on both sides | response (percent of control binding), % at 10 µM | shares compounds with RGS16-Gao | 1,700 compounds, 5% hits; in the data active means response below about 50% or above about 160%; inactive means in between;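 further: 100% = no compound control and 0% = blank background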
Target sequence (P09471 whole entry, looked up): as above
Target sequence (P49795 whole entry, looked up): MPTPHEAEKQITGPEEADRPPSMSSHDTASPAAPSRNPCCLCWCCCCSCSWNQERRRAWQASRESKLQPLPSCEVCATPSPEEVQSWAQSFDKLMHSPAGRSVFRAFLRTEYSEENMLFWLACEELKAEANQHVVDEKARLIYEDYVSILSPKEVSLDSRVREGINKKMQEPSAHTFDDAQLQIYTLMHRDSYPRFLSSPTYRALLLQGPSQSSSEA
Numbers without * were called inactive; ? = inconclusive; . = no result given; + = active, no number; [ ] = dose if it differs, or a comment. Rows were chosen to be rich in hits. Some 0.83% of all compounds tested hit in one or more screens of this group. Unless noted, how the calls were made is not given here.

SMILES	ABCB1 block	RGS4-Gao reg	RGS7-Gao	RGS16-Gao	ABCG2 inh	RGS8-Gao	ABCB1 single pt	ABCG2 confirm	IgMXP3 fluor	CCRF-Adr fluor	Biotin-avidin	RGS8-Gao confirm	RGS7-Gao confirm	RGS16-Gao single	RGS4-Gao confirm	RGS19-Gao single	others
O=[N+]([O-])c1ccc(Sc2cccc[n+]2[O-])c2nonc12	.	83.9	?	3.0*	.	36.0*	.	.	.	.	-2.5	52.1*	80.6	26.4*	76.6	21.2*	RGS-Gao=83.9*
CCCCN(C)C1=CC2=CC(=C(C#N)C#N)CCC2CC1 (stereo not given)	+	146.5	163.7*[activator]	167.0	84.9*	106.3	163.6*	49.3	43.6*	232*	0.9	111.6	205.9*[activator]	157.2*[activator]	153.9*[activator]	293.1*[activator]	RGS-Gao=146.5*
N#CC(C#N)=C1C=C2C=C(N3CCCCC3)CCC2CC1 (stereo not given)	169.7*	161.5*[activator]	186.1*[activator]	172.9	51.4	109.9	62.4*	62.0*	17.3*	66.9*	1.4	104.8	136.8*[activator]	116.8	120.3	190.5*[activator]
COc1cccc(N2CCN(CC(=O)c3c(C)[nH]c4ccccc34)CC2)c1	-0.3	22.1*	17.4*	14.7*	31.0	14.6*	.	.	.	.	-1.3	100.9	99.9	102.6	99.2	108.0
Cc1nn(C)c(C(=O)N/N=C/c2ccccc2)c1[N+](=O)[O-]	1.0	101.7	100.6	99.3	2.0	99.0	.	.	.	.	.	.	.	.	.	.
CCN1/C(=C/C=C/c2oc3ccc4ccccc4c3[n+]2CC)Oc2ccc3ccccc3c21	24.4	538.5*[activator]	616.5*[activator]	368.9*[activator]	184.1*	125.6	69.3*	-37.3	546*	228*	-0.9	126.9*[activator]	526.5*[activator]	264.1*[activator]	431.3*[activator]	457.9*[activator]
Oc1ccc(N2CCN(C(c3cccnc3)c3nnnn3Cc3ccccc3)CC2)cc1 (stereo not given)	0.2	-26.0*	-9.4*	-25.9*	-0.1	8.1*	.	.	.	.	-0.2	87.9	99.3	91.3	96.7	77.2
COCCNC(=O)CSc1nc2cc(OC)c(OC)cc2c(=O)n1CCC1=CCCCC1	18.5	104.2	109.4	105.1	88.2*	106.0	8.6	46.5	1.31	-1.44	.	.	.	.	.	.
COc1ccc(CN2C(=O)CS(=O)CC2=O)cc1OC	0.0	102.0	100.1	99.7	-0.6	102.7	.	.	.	.	.	.	.	.	.	.
O=C(NCC1OCCc2ccccc21)c1ccc(NC(=O)c2ccc(Cl)cc2Cl)cc1 (stereo not given)	94.6*	315.5*[activator]	329.1*[activator]	445.0*[activator]	111.0*	142.9*[activator]	6.5	42.8	1.71	-1.29	4.0	98.0	95.2	90.3	94.0	73.4
Cc1cc(OCC(=O)Nc2ccc(F)c(F)c2)nc(C(C)C)n1	-0.1	-21.4*	2.3*	-13.4*	0.0	34.3*	.	.	.	.	0.1	98.9	98.8	95.6	95.8	99.6
Cc1nn(-c2ccccc2)c(C)c1/C=N/NC(=O)CSc1nnc(SCc2ccc(Cl)cc2)s1	7.2	108.1	156.9*[activator]	104.5	28.8	101.4	.	.	.	.	0.4	96.8	91.8	85.2	92.5	58.1	RGS-Gao=108.1*
COc1ccc(NC(=S)NCc2cccn2C)cc1	3.3	98.9	94.1	97.5	74.9	98.9	0.8	11.8	-2.19	-4.44	.	.	.	.	.	.
CC/C(C)=N\Nc1nc(-c2cc3cc(OC)ccc3oc2=O)cs1	.	98.9	?	100.8	.	101.3	.	.	.	.	.	.	.	.	.	.
N#C/C(=C/c1ccc(N2CCCCC2)o1)C(=O)Nc1ccc2ccccc2c1	134.0*	177.1*[activator]	191.9*[activator]	164.5	+	91.0	-144.1	-90.5	397*	624*	2.0	102.7	175.2*[activator]	138.5*[activator]	148.2*[activator]	219.6*[activator]
CCN(CC)C1=CC2=CC(=C(C#N)C#N)CCC2CC1 (stereo not given)	83.7*	165.0*[activator]	141.6	168.2	43.5	109.2	24.3	74.2*	18.8*	40*	3.0	103.0	166.8*[activator]	124.7	129.5*[activator]	362.9*[activator]
Cn1c(=O)c2c(nc(NCCOc3ccc(F)cc3)n2C)n(C)c1=O	0.3	101.2	105.7	118.6	1.6	105.2	.	.	.	.	.	.	.	.	.	.
Cc1c(C(=O)Nc2ccc(F)cc2)c2ccccn2c1CCc1ccncc1	13.2	94.3	92.5	100.8	5.4	97.2	23.8	26.5	2.66	-0.14	.	.	.	.	.	.
COc1ccc(S(=O)(=O)N2CCN(CCC(=O)Nc3ccccc3F)CC2)cc1	0.5	.	.	.	0.6	.	.	.	.	.	2.4	99.4	95.3	97.2	97.6	105.6
Cc1ccc(N(CCCCN2C(=O)c3ccccc3C2=O)C(=O)c2ccc(Cl)s2)cc1	6.9	101.2	100.1	103.8	66.8	100.5	10.6	21.4	-2.19	-4.64	.	.	.	.	.	.
COC(=O)C1=C(C)NC(C)=C(C(=O)OC)C1c1ccc(-c2cccc(Cl)c2Cl)o1	3.8	106.7	104.8	64.6	85.2*	98.5	7.9	5.6	0.21	-1.34	.	.	.	.	.	.
C=CCN(C(=O)CNC(=O)c1ccco1)C(C(=O)NC1CCCCC1)c1ccc(OC)cc1OC (stereo not given)	0.6	98.0	101.8	101.5	0.6	102.6	.	.	.	.	.	.	.	.	.	.
CCN1/C(=C/c2ccc3cc(C)ccc3[n+]2C)Sc2ccc3sccc3c21	0.8	96.6	102.1	101.7	2.5	98.7	.	.	.	.	.	.	.	.	.	.
